Measurements: article PMC7221417 (European journal of medicinal chemistry, 2020)

What was measured:
Stability in DMSO = assay type: physicochemical; conditions: for free anastrozole observed in DMSO (1H NMR): 2 mM, 15 min
[1] = Qualitative solubility in water and organic solvents; assay type: physicochemical
[2] = biological target: T1, aromatase (CYP19) in H295R cells (Homo sapiens, UniProt P11511); assay: Tritiated water-release assay of aromatase activity in H295R cells; assay type: cell-based
T1 sequence (P11511 1-503): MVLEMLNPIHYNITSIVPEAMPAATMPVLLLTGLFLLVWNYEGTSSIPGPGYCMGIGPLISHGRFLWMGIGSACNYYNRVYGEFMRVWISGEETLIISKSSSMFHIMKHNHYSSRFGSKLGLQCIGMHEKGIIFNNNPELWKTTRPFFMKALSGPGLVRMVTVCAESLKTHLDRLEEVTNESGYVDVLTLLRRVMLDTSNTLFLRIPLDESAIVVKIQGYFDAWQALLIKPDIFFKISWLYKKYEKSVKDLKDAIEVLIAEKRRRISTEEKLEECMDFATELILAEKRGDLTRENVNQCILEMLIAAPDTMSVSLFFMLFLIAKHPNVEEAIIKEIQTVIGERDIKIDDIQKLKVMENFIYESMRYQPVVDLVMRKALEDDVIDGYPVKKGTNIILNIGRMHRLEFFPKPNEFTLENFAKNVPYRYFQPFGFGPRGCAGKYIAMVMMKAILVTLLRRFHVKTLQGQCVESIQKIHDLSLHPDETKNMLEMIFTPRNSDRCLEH
Summary of the method: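 H295R cells were seeded at 100,000/well in DMEM/F-12 with Nu Serum and ITS for 24 h, then washed with PBS. They were incubated 1.5 h at 37 °C, 5% CO2, in phenol red-free DMEM/F-12 with 54nM 1β-3H-androstenedione plus test compound at 0.1, 1, 10, 100 nM. Released tritiated water was counted by liquid scintillation. Controls were cell-free blanks and 0.1% DMSO. Data are mean ± SD.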

[3] = system: MCF7 cells (ER+ breast cancer); assay: Sulforhodamine B; assay type: cell-based, human; conditions: for Selectivity index (SI): IC50 (MCF12A) / IC50 (MCF7)
[4] = system: T47D cells (ER+ breast cancer); assay: Sulforhodamine B; assay type: cell-based, human; conditions: for IC50: T47D
[5] = system: MCF12A cells (non-cancerous breast); assay: Sulforhodamine B; assay type: cell-based, human
[6] = system: MDA-MB-231 cells (ER- / triple negative breast cancer); assay: Sulforhodamine B; assay type: cell-based, human; conditions: for Selectivity index (SI): IC50 (MCF12A) / IC50 (MDA-MB-231)
[7] = system: H295R cells (adrenocortical carcinoma); assay: Sulforhodamine B; assay type: cell-based, human
[8] = system: zebrafish (Danio rerio) embryos; conditions: concentrations far less than its IC50 value in human cancer cells; cited from earlier work
[9] = system: zebrafish (Danio rerio) embryos; assay: Zebrafish embryo toxicity assay; assay type: in vivo; conditions: 0.1, 0.5, 1 μM; 24-96 hpf; vs untreated control
Summary of the method: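 Wild-type Danio rerio embryos were raised at 28.5 °C. From the 2- or 4-cell stage they were exposed in 5 mL fish medium to test compound at 0.1, 0.5, 1 μM (0.5% DMSO final). Medium was refreshed at 48 h. Mortality, gross morphology and hatching were scored by stereomicroscope every 24 h to 96 hpf, against an untreated control. Triplicates, 60 embryos per treatment from three crosses; mean ± SD.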

[10] = Stability in cell culture medium/DMSO; assay type: physicochemical; conditions: 10 μM, full DMEM/F12 medium (max 0.1% DMSO), 37 °C, 1.5 h, HPLC
Summary of the method: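 Test compound at 10 μM in DMEM/F12 (0.1% DMSO, from DMSO stock) was held 1.5 h at 37 °C. Released ligand was extracted into diethyl ether, then cleaned on silica with acetone. The residue was redissolved in acetone with 100 μM hydrocortisone as external standard. It was run on C18 UHPLC with a 13 min water/acetonitrile gradient at 2 mL/min, with UV detection, and quantified against standard curves. Three replicates.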

[11] = Solubility in culture medium/DMSO and water/DMSO by UV-Vis; assay type: physicochemical
Summary of the method: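 Test compound in phenol red-free DMEM-F12 (0.1% DMSO) at 0.01, 0.1, 1, 5, 10, 20 μM, and in water (max 0.5% DMSO) at 1, 5, 10, 15 μM. Each solution was passed through a 0.2 μm syringe filter, then absorbance at 350–370 nm was read on a plate reader. A linear concentration–absorbance relationship was taken to indicate solubility.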

[12] = MCF12A (non-cancerous), 48 h exposure, SRB assay
[13] = MDA-MB-231, 48 h exposure, SRB assay
[14] = H295R, 48 h exposure, SRB assay

Compound: C1=CCCC=CCC1.CC(C)(C#N)c1cc(Cn2cncn2)cc(C(C)(C)C#N)c1.CC(C)(C#N)c1cc(Cn2cncn2)cc(C(C)(C)C#N)c1.[Cl-].[Cl-].[Ru+2] [Complex 1, RuCOD(ATZ)2Cl2]
- free anastrozole observed in DMSO (1H NMR) (Stability in DMSO): 25%

Compound: CC(C)(C#N)c1cc(Cn2cncn2)cc(C(C)(C)C#N)c1.CS(C)=O.[Cl-].[Cl-].[Cl-].[Cl-].[Na+].[Ru+3] [Complex 3, Na[trans-RuCl4ATZ(DMSO)]]
- solubility in water (qualitative) [1]: soluble in water

Compound: CC(C)(C#N)c1cc(Cn2cncn2)cc(C(C)(C)C#N)c1 [anastrozole, reference compound]
- inhibition at 0.01 µM ([2]; NCI-H295R, read-out: inhibition of aromatase activity): ~50%
- IC50 ([3]; Homo sapiens, MCF7, 48 h): > 100 µM
- IC50 ([4]; Homo sapiens, 48 h): > 100 µM
- IC50 ([5]; Homo sapiens, MCF-12A, 48 h): > 100 µM
- IC50 ([6]; Homo sapiens, MDA-MB-231, 48 h): > 100 µM
- IC50 ([7]; Homo sapiens, NCI-H295R, 48 h): > 100 µM

Compound: N.N.[Cl][Pt][Cl] [cisplatin]
- hatching rate of zebrafish embryos [8]: significant inhibition of hatching rate
- Selectivity index (SI) [3]: 2.12
- IC50 ([3]; MCF7, 48 h exposure, SRB assay): 20.1 µM
- IC50 ([4]; 48 h exposure, SRB assay): > 150 µM
- IC50 [5, 12]: 42.7 µM
- Selectivity index (SI) [6]: 1.32
- IC50 [6, 13]: 32.4 µM
- IC50 [7, 14]: 86.5 µM

Compound: RuCp(PPh3)2(ATZ)BF4 [Complex 2]
- free anastrozole observed in DMSO (1H NMR) (Stability in DMSO): 2%
- change of UV-Vis absorption spectrum in DMSO (Stability in DMSO; over 1 h): No apparent change
- aromatase inhibitory activity at higher concentrations ([2]; above 10 nM (tested up to 100 nM), 1.5 h, H295R cells): slight aromatase inhibitory activity
- inhibition of aromatase activity ([2]; up to 10 nM, 1.5 h, H295R cells): No significant inhibition
- hatching delay of zebrafish embryos [9]: no apparent
- mortality of zebrafish embryos [9]: no apparent
- phenotype changes of zebrafish embryos [9]: no apparent
- Selectivity index (SI) [3]: 1.16
- IC50 ([3]; MCF7, 48 h exposure, SRB assay): 0.5 µM
- Selectivity index (SI) ([4]; IC50 (MCF12A) / IC50 (T47D)): 1.81
- IC50 ([4]; 48 h exposure, SRB assay): 0.32 µM
- IC50 [5, 12]: 0.58 µM
- released anastrozole in culture medium [10]: 4%
- solubility in culture medium ([11]; full DMEM/F12 medium (0.1% DMSO)): ≥ 20 µM
- solubility in water ([11]; water (max 0.5% DMSO)): ≥ 15 µM
- Selectivity index (SI) [6]: 1.49
- IC50 [6, 13]: 0.39 µM
- solubility in organic solvents (qualitative) [1]: soluble in acetone, alcohols and dimethyl sulfoxide (DMSO)
- solubility in water (qualitative) [1]: poorly soluble in water
- IC50 [7, 14]: 0.63 µM
- Selectivity index (SI) ([7]; IC50 (MCF12A) / IC50 (H295R)): 0.92
